Laboratory results published in ChEMBL document CHEMBL5390295, “Isolinderalactone Ameliorates the Pathology of Alzheimer's Disease by Inhibiting the JNK Signaling Pathway” (2023).
Active and inactive are the calls of the source. No cut-off for these calls is given here.

Legend:
[1] = tested on: PC-12; assay: Induction of apoptosis in Abeta1-42 induced rat PC12 cells assessed as viable cell at 10 uM preincubated for 3 hrs followed by Abeta1-42 induction and measured after 24 hrs by Annexin V-FITC/PI staining based flow cytometry analysis (reference value: 97.8%); format: functional; settings: time 27 hrs
[2] = tested on: PC-12; assay: Induction of apoptosis in Abeta1-42 induced rat PC12 cells assessed as early apoptosis at 10 uM preincubated for 3 hrs followed by Abeta1-42 induction and measured after 24 hrs by Annexin V-FITC/PI staining based flow cytometry analysis (reference value: 1.5%); format: functional; settings: time 27 hrs
[3] = tested on: PC-12; assay: Neuroprotective activity in Abeta1-42 induced rat PC12 cells assessed as decrease in cleaved caspase-3 level at 10 uM preincubated for 3 hrs followed by Abeta1-42 induction and measured after 24 hrs; format: functional, cell-based; settings: time 27.0 hrs
Procedure, shortened: (§1)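 Aβ1–42 challenge in PC12 cells was 10 μM for 24 h after 3 h pretreatment at 10 μM. SP600125 (1.25 μM) was added 0.5 h before pretreatment where used. Cells were lysed in RIPA and protein measured by BCA. Blotting used PVDF transfer, 5% BSA/TBST block for 2 h, primaries 1:1000 overnight at 4 °C, and HRP secondary for 2 h. Bcl-2/Bax ratio and band intensities were quantified.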

[4] = tested on: PC-12; assay: Neuroprotective activity against rat PC12 cells assessed as reversal of Abeta1-42 induced Bax expression at 10 uM preincubated for 3 hrs followed by Abeta1-42 induction and measured after 24 hrs by Western blot analysis; format: functional, cell-based; settings: time 27.0 hrs; procedure, shortened: as §1
[5] = tested on: PC-12; assay: Neuroprotective activity in rat PC12 cells assessed as reversal of Abeta1-42 induced caspase-3 activation at 10 uM preincubated for 3 hrs followed by Abeta1-42 induction and measured after 24 hrs by Western blot analysis; format: functional, cell-based; settings: time 27.0 hrs
Procedure, shortened: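 PC12 cells (DMEM, 10% FBS, 37 °C, 5% CO2) pretreated 3 h, then given 10 μM Aβ1–42 oligomer (10 mM DMSO stock aged 7 days at 37 °C, diluted in medium) for 24 h. RIPA lysates were blotted on PVDF, blocked in 5% BSA/TBST, and probed overnight at 4 °C for cleaved caspase-3 (1:1000), then HRP secondary. Band intensity was quantified; mean ± SEM of three experiments.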

[6] = tested on: PC-12; assay: Neuroprotective activity against in Abeta1-42 induced rat PC12 cells assessed as effect on P38MAPK protein level at 10 uM preincubated for 3 hrs followed by Abeta1-42 induction and measured after 24 hrs by Western blot analysis; format: functional, cell-based; settings: time 27.0 hrs; procedure, shortened: as §1
[7] = tested on: PC-12; assay: Neuroprotective activity against in Abeta1-42 induced rat PC12 cells assessed as effect on cleaved caspase-3 level at 10 uM preincubated for 3 hrs followed by Abeta1-42 induction and measured after 24 hrs in the presence of SP600125 by Western blot analysis; format: functional, cell-based; settings: time 27.0 hrs; procedure, shortened: as §1
[8] = tested on: Mus musculus; assay: Anti-alzheimer activity against APP/PS1 dE9 double transgenic mouse model assessed as decrease in escape latency at 10 mg/kg, ip administered once daily for 30 consecutive day measured on day 5 by morris water maze test; format: functional, organism-based; settings: time 35.0 day
Procedure, shortened: (§2)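 Female APP/PS1 mice, 10 months old, about 30 g, 10 per group. Dosing was intraperitoneal in 1× PBS, once daily for one month (1 or 10 mg/kg test; 5 mg/kg donepezil). WT and untreated APP/PS1 controls got PBS. Morris water maze: training days 1–4, averaged escape latency. Day-5 probe trial ran 60 s with the platform removed, recording platform crossings and time per quadrant. Mean ± SEM.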

[9] = tested on: Mus musculus; assay: Anti-alzheimer activity in hippocampus of APP/PS1 dE9 double transgenic mouse model assessed as reduction in glial cell aggregation at 1 to 10 mg/kg, ip administered once daily for 30 consecutive days by immunofluorescence staining; format: functional, organism-based; settings: dose 1-10 mg/kg, time 30.0 day
Procedure, shortened: (§3)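 Brains from dosed female APP/PS1 mice (10 months) were fixed in 4% paraformaldehyde at 4 °C for 24–48 h, taken through a sucrose gradient and OCT, and cut into 15 μm sections. Sections were permeabilized with 0.3% Triton X-100, blocked in 10% BSA for 1 h, and incubated with primary antibody overnight at 4 °C (1:200). Secondary was 1:500 for 1 h at 25 °C, with DAPI counterstain and confocal imaging, in triplicate.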

[10] = tested on: Mus musculus; assay: Anti-alzheimer activity in hippocampus of APP/PS1 dE9 double transgenic mouse model assessed as reduction in APP/beta-amyloid level at 10 mg/kg, ip administered once daily for 30 consecutive days by Western blot analysis; format: functional, organism-based; settings: time 30.0 day
Procedure, shortened: (§4)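 Hippocampal homogenates from dosed APP/PS1 mice were extracted in RIPA and protein measured by BCA. Samples were run by SDS electrophoresis, transferred to 0.22 μm PVDF for 90 min, blocked with 5% BSA in TBST for 2 h at RT, and probed with primaries 1:1000 overnight at 4 °C. HRP secondary was applied for 2 h at RT.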

[11] = tested on: Mus musculus; assay: Anti-alzheimer activity in hippocampus of APP/PS1 dE9 double transgenic mouse model assessed as increase in the level of Map2 at 10 mg/kg, ip administered once daily for 30 consecutive days by Western blot analysis; format: functional, organism-based; settings: time 30.0 day; procedure, shortened: as §4
[12] = tested on: Mus musculus; assay: Anti-alzheimer activity in hippocampus of APP/PS1 dE9 double transgenic mouse model as reduction in neuronal apoptosis at 1 to 10 mg/kg, ip administered once daily for 30 consecutive days by immunofluorescence analysis; format: functional, organism-based; settings: dose 1-10 mg/kg, time 30.0 day; procedure, shortened: as §3
[13] = tested on: Mus musculus; assay: Anti-alzheimer activity in hippocampus of APP/PS1 dE9 double transgenic mouse model assessed as increase in […] at 1 to 10 mg/kg, ip administered once daily for 30 consecutive days […]; format: functional, organism-based; settings: dose 1-10 mg/kg, time 30.0 day
Procedure, shortened: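 Hippocampal tissue from dosed APP/PS1 mice was lysed in RIPA. SOD activity was read by WST-8/xanthine oxidase formazan kit assay and MDA by lipid peroxidation kit, with absorbance on a microplate reader.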

[14] = tested on: Mus musculus; assay: Anti-alzheimer activity in hippocampus of APP/PS1 dE9 double transgenic mouse model assessed as decrease in MDA level at 1 to 10 mg/kg, ip administered once daily for 30 consecutive days […]; format: functional, organism-based; settings: dose 1-10 mg/kg, time 30.0 day
[15] = tested on: Mus musculus; assay: Anti-alzheimer activity in hippocampus of APP/PS1 dE9 double transgenic mouse model assessed as decrease in the level of Bax at 10 mg/kg, ip administered once daily for 30 consecutive days by Western blot analysis; format: functional, organism-based; settings: time 30.0 day; procedure, shortened: as §4
[16] = tested on: Mus musculus; assay: Neuroprotective activity in APP/PS1 dE9 double transgenic mouse model assessed as improvement in spatial memory at 10 mg/kg, ip administered once daily for 30 consecutive days […] by morris water maze test; format: functional, organism-based; settings: time 36.0 day; procedure, shortened: as §2
[17] = tested on: PC-12; assay: Neuroprotective activity against Abeta1-42 induced rat PC12 cells assessed as increase in cell viability at 10 uM preincubated for 3 hrs followed by Abeta1-42 induction and measured after 24 hrs by MTT assay; format: functional, cell-based; settings: time 27.0 hrs
Procedure, shortened: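 PC12 cells were seeded at 5×10^3/well and pretreated 3 h with test compound (range or 10 μM), with or without SP600125 1.25 μM for 0.5 h beforehand. Cells were then exposed to 10 μM Aβ1–42 oligomers for 24 h. MTT 0.5 mg/mL was added for 3–4 h, formazan dissolved in DMSO, and absorbance read at 570 nm. Viability is given as % of control.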

[18] = tested on: Mus musculus; assay: Anti-alzheimer activity against mouse model APP/PS1 dE9 double transgenic mouse model assessed as improvement in average movement speed at 1 to 10 mg/kg, ip administered once daily for 30 consecutive days measured on day 1 by novel object recognition test; format: functional, organism-based; settings: dose 1-10 mg/kg, time 31.0 day

## C=C[C@@]1(C)Cc2occ(C)c2[C@@H]2OC(=O)C(=C)[C@@H]21 [ISOLINDERALACTONE]
[1]
  Activity: 97.6%
[2]
  Activity: 2%
[3]
  Activity: Active
[4]
  Activity: Active
[5]
  Activity: Active
[6]
  Activity: inactive
[7]
  Activity: inactive
[8]
  Activity: Active
[9]
  Activity: Active
[10]
  Activity: Active
[11]
  Activity: Active
[12]
  Activity: Active
[13]
  Activity: Active
[14]
  Activity: Active
[15]
  Activity: Active
[16]
  Activity: Active
[17]
  Activity: Active
[18]
  Activity: Active
